The source made the active and inactive calls. No cut-off for these calls is given here. A value given as a limit tells only on which side of the number the result lay.

We go through twelve compounds from ChEMBL document CHEMBL1124070, “Potential anticancer agents: 5-(N-substituted-aminocarbonyl)- and 5-(N-substituted-aminothiocarbonyl)-5,6,7,8-tetrahydrofolic acids” (J Med Chem, 1988).

Experiment [1] deals with HEp-2. In words: Dose of compound required to inhibit colony formation of H.Ep-2 cells. In kind it is functional, cell-based. The conditions noted are these: Homo sapiens. Put shortly: (§1)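 Colony-forming viability assay in H.Ep.-2 cells. The ED50 is the concentration that inhibits colony formation by 50%.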
The next experiment has as its system L1210. Put plainly: Compound was tested for activity against L1210 cells in mice; IA=Inactive. The class given is functional, cell-based. The conditions noted are these: Mus musculus.
Experiment [2] in a line: Compound was tested for activity against 10 isolated folate-utilizing enzymes; IA=Inactive.
The test system of experiment [3] is HEp-2. In words: Effective dose required to inhibit colony formation of H.Ep-2 cells. In kind it is functional. The conditions noted are these: Homo sapiens, read-out: ED50 (the source's name). In outline: as §1
For another experiment, the system named is P388. In words: Compound was tested for cytotoxicity against P388 cells; IA=Inactive. Conditions: Mus musculus. The class given is functional, cell-based.

One may read the IC50 as the point on the concentration scale where inhibition reaches its midpoint. A high value points to weaker potency in that assay. For the compound `CCOC(=O)CCCCCCC/N=C(\S)N1c2c(O)nc(N)nc2NCC1CNc1ccc(C(=O)NC(CCC(=O)O)C(=O)O)cc1` (stereo not given), the IC50 in the experiment on HEp-2 [1] was over 25 µM.

In the case of `Nc1nc(O)c2c(n1)NCC(CNc1ccc(C(=O)NC(CCC(=O)O)C(=O)O)cc1)N2/C(S)=N/c1ccccc1` (stereo not given), the Cytotoxicity result with L1210 is “inactive”. The result in experiment [2] was inactive. Take `NC(=O)N1c2c(O)nc(N)nc2NCC1CNc1ccc(C(=O)NC(CCC(=O)O)C(=O)O)cc1` (stereo not given): the Cytotoxicity entry in the experiment on L1210 is “inactive”. Moreover, the result in experiment [2] was inactive. Take `CCOC(=O)CCCCCCCNC(=O)N1c2c(O)nc(N)nc2NCC1CNc1ccc(C(=O)NC(CCC(=O)O)C(=O)O)cc1` (stereo not given): the EC50 in the experiment with HEp-2 [3] worked out at 24 µM.

As for `Nc1nc(O)c2c(n1)NCC(CNc1ccc(C(=O)NC(CCC(=O)O)C(=O)O)cc1)N2C(=O)NCCCl` (stereo not given), the Cytotoxicity entry in the experiment with L1210 is “inactive”. Moreover, the result in experiment [2] was inactive. As for `CC/N=C(\S)N1c2c(O)nc(N)nc2NCC1CNc1ccc(C(=O)NC(CCC(=O)O)C(=O)O)cc1` (stereo not given), the Cytotoxicity entry with L1210 is “inactive”. The result in experiment [2] was inactive.

In the case of `CCOC(=O)CCCCC/N=C(\S)N1c2c(O)nc(N)nc2NCC1CNc1ccc(C(=O)NC(CCC(=O)O)C(=O)O)cc1` (stereo not given), the IC50 in the experiment with HEp-2 [1] is over 25 µM. `CCOC(=O)CCCCCCNC(=O)N1c2c(O)nc(N)nc2NCC1CNc1ccc(C(=O)NC(CCC(=O)O)C(=O)O)cc1` (stereo not given): the Cytotoxicity entry with P388 is “inactive”. In the experiment with HEp-2 [3], the EC50 stood at 4 µM. Regarding `CCOC(=O)CCCCCNC(=O)N1c2c(O)nc(N)nc2NCC1CNc1ccc(C(=O)NC(CCC(=O)O)C(=O)O)cc1` (stereo not given), the Cytotoxicity result in the experiment on P388 was “inactive”. The EC50 in the experiment with HEp-2 [3] turned out to be 13 µM.

Take `CCOC(=O)CCCCCCCCNC(=O)N1c2c(O)nc(N)nc2NCC1CNc1ccc(C(=O)NC(CCC(=O)O)C(=O)O)cc1` (stereo not given): the Cytotoxicity entry with P388 is “inactive”. In the experiment with HEp-2 [3], the EC50 stood at 35 µM. Compound `CCOC(=O)CCCCCC/N=C(\S)N1c2c(O)nc(N)nc2NCC1CNc1ccc(C(=O)NC(CCC(=O)O)C(=O)O)cc1` (stereo not given) registered an IC50 with HEp-2 [1] of over 25 µM. `CCOC(=O)CCCCCCCC/N=C(\S)N1c2c(O)nc(N)nc2NCC1CNc1ccc(C(=O)NC(CCC(=O)O)C(=O)O)cc1` (stereo not given): in the experiment with P388, the Cytotoxicity entry was “inactive”. Besides, the IC50 in the experiment on HEp-2 [1] is over 25 µM.
